What is called pKd is the negative decadic logarithm of the Kd, by convention in mol/L. A higher pKd goes with a low Kd.

pKd: −log10 of the molar value.

Data set [1] in a line: Binding affinity to HSP90-alpha L107G mutant (unknown origin) expressed in Escherichia coli BL21 by SPR assay. Set-up: species or system Homo sapiens. In outline: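 SPR on a Biacore T200 at 25 °C with running buffer PBST (PBS pH 7.4, 0.005% Tween-20). Protein at 20 μg/mL in 10 mM sodium acetate pH 5.0 was immobilized on a CM5 chip, which was equilibrated overnight in PBST. Inhibitor serially diluted from 10 μM was injected at 30 μL/min with 120 s contact and 120 s dissociation.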
In general terms: SPR reads the build-up and loss of mass on a sensor chip optically.

In another data set the test system is CNE-2. Nature of the data set: Induction of apoptosis in human CNE-2 cells assessed as necrosis cells level at 50 nM incubated for 12 hrs by Annexin-V/FITC staining based FACS analysis (reference value: 1.45%). The format is cell-based. The note with it: cne-2, 12 h, 0.05 µM.

`CC(C)(C)c1ccc(Cn2cc(-c3cc(O)c(O)c(O)c3)nn2)cc1` showed a negative logarithm of the Kd (pKd) in data set [1] of 4.54. Further, the Activity in the data set with CNE-2 stood at 0.37%.

Source of the values: ChEMBL document CHEMBL4706684, “Discovering High Potent Hsp90 Inhibitors as Antinasopharyngeal Carcinoma Agents through Fragment Assembling Approach” (J Med Chem, 2021).
